Source: ChEMBL document CHEMBL1125410, “Selective irreversible inhibitors of aldose reductase” (J Med Chem, 1992)
One block for each compound: values may come before it.

Tests used:
[1] = molecular target: Aldo-keto reductase family 1 member B1 (Rattus norvegicus) (UniProt P07943); test: Compound was evaluated for irreversible inhibition of Rat Lens Aldose reductase (RLAR) at 10e-4 M
Outline: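 Each purified reductase was desalted into 0.1 M phosphate (pH 7.4) to remove glycerol and 2-mercaptoethanol. Enzyme (ca. 0.3 unit/mL) was exposed to inhibitor or buffer alone for 15 min at room temperature. A 400 µL aliquot was then desalted into pH 7.0 phosphate with 10 mM 2-mercaptoethanol, and BSA was added. The eluate was kept on ice, and residual activity was read from NADPH loss at 340 nm with DL-glyceraldehyde. Runs were at least triplicate and averaged.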

[2] = Ratio of IC50(RKALR) vs IC50(RLAR)
[3] = molecular target: Aldo-keto reductase family 1 member B1 (Rattus norvegicus, UniProt P07943); test: Compound was evaluated for the inhibition of Rat Lens Aldose reductase (RLAR)
Outline: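 Purified rat lens aldose reductase and rat kidney aldehyde reductase, each homogeneous on SDS-PAGE. The 1.0 mL assay held equal enzyme units in 0.10 M Na,K phosphate (pH 6.2), 0.3 mM NADPH, 10 mM DL-glyceraldehyde and inhibitor. The NADPH decrease at 340 nm was followed over 4 min, with no-substrate absorbance controls. IC50 is given as mean ± SD.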

[4] = tested on: Aldehyde reductase AKR1A1 (Rattus norvegicus); test: Compound was evaluated for irreversible inhibition of Rat kidney Aldehyde reductase (RKALR) at 10e-4 M
[5] = molecular target: Aldo-keto reductase family 1 member B1 (Rattus norvegicus) (UniProt P07943); test: Protection by the compound of irreversible inhibition of Rat Lens Aldose reductase by [5-(2-Iodo-acetyl)-1,3-dioxo-1H,3H-benzo[de]isoquinolin-2-yl]-acetic acid(0.1 mM) at 1 mM concentration; assay type: functional
Outline: (§1)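 Rat lens aldose reductase was desalted into 0.1 M phosphate (pH 7.4). The enzyme was preincubated 5 min with the reversible inhibitor, then the iodoacetamide label was added for a further 5 min. Unreacted reagent was removed by desalting into buffer with 10 mM 2-mercaptoethanol, BSA was added, and residual activity was read by NADPH loss at 340 nm. Runs were at least triplicate and averaged.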

[6] = molecular target: Aldo-keto reductase family 1 member B1 (Rattus norvegicus) (UniProt P07943); test: Protection by the compound of irreversible inhibition of Rat Lens Aldose reductase by [5-(2-Iodo-acetyl)-1,3-dioxo-1H,3H-benzo[de]isoquinolin-2-yl]-acetic acid(0.01 mM) at 1 mM concentration; assay type: functional; outline: as §1
[7] = molecular target: Aldo-keto reductase family 1 member B1 (Rattus norvegicus) (UniProt P07943); test: Protection by the compound of irreversible inhibition of Rat Lens Aldose reductase by [5-(2-Iodo-acetyl)-1,3-dioxo-1H,3H-benzo[de]isoquinolin-2-yl]-acetic acid(0.01 mM) at 0.1 mM concentration; assay type: functional; outline: as §1
[8] = molecular target: Aldo-keto reductase family 1 member B1 (Rattus norvegicus) (UniProt P07943); test: Protection by the compound of irreversible inhibition of Rat Lens Aldose reductase by [5-(2-Iodo-acetyl)-1,3-dioxo-1H,3H-benzo[de]isoquinolin-2-yl]-acetic acid(0.1 mM) at 0.1 mM concentration; assay type: functional; outline: as §1
[9] = molecular target: Aldo-keto reductase family 1 member B1 (Rattus norvegicus) (UniProt P07943); test: Protection by the compound of irreversible inhibition of Rat Lens Aldose reductase by [5-(2-Iodo-acetyl)-1,3-dioxo-1H,3H-benzo[de]isoquinolin-2-yl]-acetic acid(0.01 mM) at 0.01 mM concentration; assay type: functional; outline: as §1
[10] = molecular target: Aldo-keto reductase family 1 member B1 (Rattus norvegicus) (UniProt P07943); test: Protection by the compound of irreversible inhibition of Rat Lens Aldose reductase by [5-(2-Iodo-acetyl)-1,3-dioxo-1H,3H-benzo[de]isoquinolin-2-yl]-acetic acid(0.1 mM) at 0.01 mM concentration; assay type: functional; outline: as §1

inhibition [1]: 46% | Ratio [2]: 13 Ratio | IC50 [3]: 0.6 µM
Structure (SMILES): O=C(O)CN1C(=O)c2cccc3cc(NC(=O)CBr)cc(c23)C1=O

inhibition [1]: 89%
Structure (SMILES): O=C(O)CN1C(=O)c2cccc3cc(C(=O)CI)cc(c23)C1=O

inhibition [4]: 0%
Structure (SMILES): O=C(O)CN1C(=O)c2cccc3cc(N=C=S)cc(c23)C1=O

Protection [5]: 39% | Ratio [2]: 10 | IC50 [3]: 0.64 µM | Protection [6]: 100% | Protection [7]: 43% | Protection [8]: 19% | Protection [9]: 11% | Protection [10]: 17%
Structure (SMILES): CC(=O)Nc1cc2c3c(cccc3c1)C(=O)N(CC(=O)O)C2=O
